# Most compounds without a hit are left out; they make up all but 2.6% or so of the library.
# SR-BI HDL uptake: blocks mouse SR-BI lipid uptake from DiI-HDL; 320,000 compounds, 0.96% hits; Q61009; inhibition, % at 12.5 µM; ldlA[mSR-BI] CHO cells, DiI-HDL uptake fluorescence, 3 h;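 active = mean replicate inhibition of at least 70% and a set share of replicates each scoring 70 or more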;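 also: 0% = median of neutral control wells and 100% = median of positive control wells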
# Target sequence (Q61009 whole entry, looked up): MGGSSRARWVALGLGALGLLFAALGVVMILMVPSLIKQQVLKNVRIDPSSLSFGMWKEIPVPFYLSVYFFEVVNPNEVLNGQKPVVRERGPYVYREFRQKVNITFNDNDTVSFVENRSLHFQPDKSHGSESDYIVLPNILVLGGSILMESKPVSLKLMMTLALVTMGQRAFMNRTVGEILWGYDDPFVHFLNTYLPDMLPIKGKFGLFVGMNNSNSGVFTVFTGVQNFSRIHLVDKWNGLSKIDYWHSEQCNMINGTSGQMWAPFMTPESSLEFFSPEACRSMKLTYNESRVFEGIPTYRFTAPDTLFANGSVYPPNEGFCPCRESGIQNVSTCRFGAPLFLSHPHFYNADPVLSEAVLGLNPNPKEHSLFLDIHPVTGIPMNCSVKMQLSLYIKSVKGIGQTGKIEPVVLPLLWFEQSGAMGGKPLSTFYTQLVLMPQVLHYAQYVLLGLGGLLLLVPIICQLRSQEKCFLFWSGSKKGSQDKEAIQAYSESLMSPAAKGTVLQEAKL
# dFosB activator: enhances mouse delta FosB homodimer DNA binding; P13346; purified delta FosB, TAMRA-CDK5 oligo fluorescence polarization; percent of positive-control signal above neutral wells; activation, % at 25 µM; 340,000 compounds, 0.99% hits;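 active = mean activation above about 17%, with every replicate also reaching it, limit read from the data, passing the limit was not always enough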
# Ecoli rRNA inh: inhibits bacterial ribosomal RNA function over humanized ribosomes | E. coli WT GFP vs humanized-ribosome RFP mutants, fluorescence, 24 h; hits give low values; DMSO median 0, no signal -100 | GFP signal change (wild-type ribosome), % (concentration not given with the values) | 350,000 compounds, 1.6% hits | AID 720706;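 active = significant combined selectivity score with lowered wild-type GFP, culture density cut under 30%, mutant RFP and density less affected; inactive = any of these conditions unmet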
# SR-BI DiI-HDL act: enhances SR-BI lipid uptake from DiI-HDL. CHO ldlA[mSR-BI] cells, DiI-HDL uptake fluorescence, 3 h; 100 = double the neutral-control signal. activation, % at 12.5 µM. 320,000 compounds, 0.096% hits. AID 504775;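 active = mean replicate activation of at least 60% and every replicate at or above 60%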;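 also: 0% = median plate neutral-control signal and 100% = twice that signal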
#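 System: CHO ldlA[mSR-BI] cells / Medium: HEPES-buffered (25 mM, pH 7.4) F12 plus 0.5% BSA / Probe or stimulus: labelled HDL, 10 µg/mL / Doses: single compound concentration, delivered by pin transfer / Schedule: 3 h, 37 °C / Measured by: DiI fluorescence, bottom read / Measure: cell-associated DiI fluorescence as measure of HDL uptake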
# PvdQ acylase: blocks Pseudomonas aeruginosa PvdQ acylase activity; 340,000 compounds, 0.063% hits; inhibition, % at 10 µM; purified PvdQ acylase, fluorescence plate reader; AID 488965; in the data active = inhibition above about 30%, passing the limit was not always enough;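 also: 0% = vehicle neutral wells and 100% = reference inhibitor wells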
# XiGFP reactiv: X-chromosome reactivation activator | XiGFP mouse fibroblasts, % GFP-positive cells imaging, 3 d; cells co-treated with 5-aza-dC sensitizer; scaled so ellipticine positive control = 100% | activation, % at 7.58 µM | 360,000 compounds, 0.055% hits;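 active = mean normalized replicate activation at least 10% and every replicate at or above 10%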;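 also: 0% = median of on-plate neutral control wells and 100% = ellipticine 6 µM median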
#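 System: 68-5-11 XiGFP fibroblast line; Timing: 3 days compound exposure; Compound dosing: one concentration, pinned; Benchmarks: positive control ellipticine, 6 µM final; Buffer or medium: DMEM containing 5-aza-dC.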
# * marks the source's active call; other numbers are inactive results; u = inconclusive; x = no result given.
SMILES,SR-BI HDL uptake,dFosB activator,Ecoli rRNA inh,SR-BI DiI-HDL act,PvdQ acylase,XiGFP reactiv
CC(/C=C/c1ccccc1)=N/NC(=O)CNC(=O)c1ccccc1F,6,0,7,-6,2,0
O=C(C[C@@H]1CC[C@H]2NC[C@@H](O)COC[C@@H]2O1)NCc1ccc(Oc2ccccc2)cc1,x,x,6,x,x,0
C[C@@H]1CN([C@H](C)CO)C(=O)c2cc(NC(=O)Nc3ccc4c(c3)OCO4)ccc2O[C@@H](C)CCCCO[C@@H]1CN(C)CC1CCCCC1,x,x,-18,x,x,0
COCCCNC(=O)Cn1c(=O)n(CC(=O)NCCc2ccc(OC)c(OC)c2)c(=O)c2sccc21,x,-4,13,x,-6,0
O=C(N/N=C/c1cccc(O)c1)NC1CCCCC1,-1,0,-25*,1,6,0
CCCN1C[C@H](C)[C@H](OC)CN(C)C(=O)c2ccc(NC(=O)COC)cc2OC[C@@H]1C,x,x,2,x,x,0
CC(=O)c1sc2nc(-c3cccs3)cc(C(F)(F)F)c2c1N,72*,0,x,-72,-1,x
CCOc1ccccc1N1CCN(C2=C(NS(=O)(=O)c3cccs3)C(=O)c3ccccc3C2=O)CC1,81*,-16,x,-81,-14,x
CCSc1nnc(NC(=O)CN(C)S(=O)(=O)c2ccc(F)cc2)s1,-8,4,-8,8,-1,x
CCOC(=O)Nc1sc(C)c(C)c1C(=O)OCC,8,-1,-20*,-8,8,0
CC(C)CCNc1nc(-c2ccco2)c2c(c1C#N)CCCC2,0,-11,x,0,-24,x
CCOc1ccc2oc(C(=O)N(C)CC(=O)Nc3ccc(OCC)c(OCC)c3)c(C)c2c1,82*,-27,-28*,-82,-12,0
CSc1ncccc1C(=O)OCCCC(=O)c1ccc(F)cc1,-8,-13,x,8,14,0
COc1ccc(OC)c(-c2cc(C(=O)NCc3ccco3)no2)c1,81*,8,-14,-81,4,x
CCOC(=O)c1ccc(NC(=O)NC2CC3CCC(C2)N3Cc2nnnn2Cc2ccco2)cc1 (configuration not stated),57,4,x,-57,-3,x
COC(=O)C1=C(C)N(C(C)c2ccccc2)C(=O)C1 (configuration not stated),5,-2,10,-5,16,0
CCCCNC(=O)c1cn(CC)c2ccc(S(=O)(=O)N3CCCC3)cc2c1=O,11,-14,-4,-11,10,0
CCCCCCN1C=C/C(=C\C=C(C#N)C#N)c2ccccc21,76*,-24,-18,-76,2,0
Cc1noc(C)c1CSCC(=O)N(C)CC(=O)Nc1ccc(F)cc1,8,-3,8,-8,10,0
CC(C)(C)OC(=O)NOCC(=O)N(CC(=O)c1ccccc1)Cc1ccccc1,-23,4,-15,23,-5,0
O=C(/C=C/c1cc[n+](CC(=O)c2ccc3cccc4c3c2CC4)cc1)c1ccc2cccc3c2c1CC3,x,147*,x,x,-7,x
Cc1[nH]c2ccccc2c1/C=N/Nc1nc2ccccc2[nH]1,17,u,-47*,-17,7,17*
c1ccc(CNc2ncnc3scc(-c4cccs4)c23)nc1,x,-14,-27*,x,-5,0
COc1cc(Cn2c3ccc(NC(=O)CCc4cccnc4)cc3c(=O)n2C)ccc1F,x,x,2,x,x,0
Cc1ccc(C(=O)Nc2cccc([N+](=O)[O-])c2)cc1S(=O)(=O)Nc1ccc(C(=O)O)cc1,6,-8,20,-6,-12,0
SMILES,SR-BI HDL uptake,dFosB activator,Ecoli rRNA inh,SR-BI DiI-HDL act,PvdQ acylase,XiGFP reactiv
C[C@@H]1CCCCO[C@H](CN(C)CC2CCCCC2)[C@H](C)CN([C@@H](C)CO)C(=O)c2cc(NC(=O)Nc3cccc4ccccc34)ccc2O1,x,x,-53*,x,x,-1
CCCN1C(=O)/C(=C/c2ccc3c(c2)OCO3)NC1=S,-19,-5,-24*,19,13,0
O=C(Nc1cccc(O)c1)c1cccc(C(=O)Nc2cccc(O)c2)c1,65,-6,-15,-65,-13,0
COc1ccc(-c2cc(C(F)(F)F)n3nc(C(=O)Nc4c(C)n(C)n(-c5ccccc5)c4=O)cc3n2)cc1,80*,-6,-1,-80,-6,0
O=C(Nc1cccc(-c2cnc3ccccc3n2)c1)c1ccccc1,14,0,x,-14,-2,x
COc1ccc(S(=O)(=O)N(C)C[C@H]2OCCCC[C@H](C)Oc3ccc(NC(=O)NC4CCCCC4)cc3C(=O)N([C@H](C)CO)C[C@@H]2C)cc1,x,x,0,x,x,0
Cc1[nH]c2ccccc2c1/C=N/NC(N)=S,86*,-4,-1,-86,0,0
CSc1cccc(NS(=O)(=O)c2ccc(C(C)=O)cc2)c1,x,-3,-8,x,2,0
Cc1noc(C)c1NC(=O)Nc1ccc2c(c1)C(=O)N([C@H](C)CO)C[C@@H](C)[C@H](CN(C)S(=O)(=O)c1cccs1)OCCCC[C@@H](C)O2,x,x,0,x,x,0
CCOC(=O)N1CCN(C(=O)C[C@@H]2C[C@@]3(C(=O)OCC)CCC=C3N(Cc3ccccc3)C2=O)CC1,x,x,13,x,x,0
COc1ccccc1N1CCN(S(=O)(=O)c2ccccc2F)CC1,-7,-1,-22*,7,-14,x
O=C(Nc1ccc(Cl)cc1)N1C[C@@H]2[C@H](c3ccccc31)[C@H](CO)N2C(=O)c1ccccn1,x,x,-53*,x,x,0
CCN(CC)CCn1c2ccccc2c2cnc(N=CN(C)C)c(C#N)c21,7,29*,x,-7,-5,x
O=C(Cc1cccc(NC(=O)C2CCCN(C(=O)CCc3ccccc3)C2)c1)Nc1cccc(C(=O)N2CCOCC2)c1 (configuration not stated),41,2,-1,-41,-8,x
COc1cccc(NC(=O)c2ccnc(N3CCC(C(=O)NCc4ccccc4OC)CC3)c2)c1,87*,7,4,-87,-3,0
CCOc1ccc(N2CC(C(=O)NCCN3C(=O)S/C(=C\c4ccc(OC)c(OC)c4)C3=O)CC2=O)cc1 (configuration not stated),59,1,9,-59,-5,0
Cc1ccc(-c2cc(C(F)F)nc(NCC3CCCO3)n2)cc1 (configuration not stated),-224,-15,x,223*,-6,x
Cc1[nH]n(C(N)=S)c(=O)c1N=Nc1cccc([N+](=O)[O-])c1C,-14,-3,x,14,-7,x
CC(C)(C)c1cccc(C2(O)C(=O)c3ccccc3C2=O)c1O,-3,-3,-38*,3,-15,0
COc1ccccc1/C=C/C(=O)Nc1cccc(C(C)=O)c1,76*,-22,-5,-76,-25,0
